For data set [1], the system named is Staphylococcus aureus. The data set can be described thus: Antimicrobial activity against methicillin-resistant Staphylococcus aureus CCARM 3695 treated with sample containing 200 ug/ml drug incubated with PBS containing 50% normal human serum for 10 mins measured after 3 hrs by radial diffusion assay. The data set is classed as functional, organism-based. The gist of the method: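 Normal human serum from three donors, heat-treated 30 min at 56°C. Peptide at 25–200 µg/ml in PBS with 50% serum, held 10 min at 37°C; 5 µl placed in 3-mm wells. Underlay: 1% agarose, 9 mM phosphate, 1 mM citrate, 0.3 mg/ml TSB, pH 7.4, with 4 x 10^6 CFU/ml mid-log MRSA. After 3 h at 37°C, overlaid (1% agarose, 6% TSB), incubated overnight. Clear zones in units (1 mm = 10 units); triplicate means.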

The test system of data set [2] is Listeria monocytogenes. The data set can be described thus: Antimicrobial activity against Listeria monocytogenes ATCC 19111 after 18 hrs by broth microdilution assay. The class given is functional. Particulars: ATCC 19111, 18 h. The method in brief:
(§1)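 Bacteria were grown overnight to stationary phase in Mueller-Hinton broth at 37°C and diluted to 2 x 10^5 CFU/ml. Line 3 used MHB plus 150 mM NaCl. Peptide stock (640 µg/ml in 0.01% acetic acid) was twofold serially diluted to 10 µg/ml, and 11 µl was added per 100 µl of cells. Turbidity was read after 18 h at 37°C; MIC was the minimum concentration visibly inhibiting growth.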

Data set [3] has as its system Staphylococcus aureus. Nature of the data set: Antimicrobial activity against methicillin-resistant Staphylococcus aureus CCARM 3695 treated with supernatant containing 2 mg drug incubated for 10 mins with PBS containing 50 % normal human serum centrifuged for 3 hrs by radial diffusion assay. The data set is classed as functional, organism-based. The gist of the method: (§2)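 2 mg peptide incubated 10 min at 37°C in 2 ml PBS, either serum-free or with 50% heat-treated normal human serum. Spun 3 h at 295,000 x g, 4°C. Then 5 µl of supernatant tested by radial diffusion against mid-log MRSA (4 x 10^6 CFU/ml underlay, 3 h at 37°C, overlay, overnight); clear zones measured.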

The test system of data set [4] is Enterococcus faecium. The data set can be described thus: Antimicrobial activity against vancomycin-resistant Enterococcus faecium CCARM 5029 after 18 hrs by broth microdilution assay in presence of 150 mM NaCl. The data set is classed as functional. Particulars: CCARM 5029, 18 h. The method in brief: (§3)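 Same broth microdilution, but the medium was Mueller-Hinton broth supplemented with 150 mM NaCl. Inoculum 2 x 10^5 CFU/ml final. Peptide twofold series in 0.01% acetic acid (stocks 640 to 10 µg/ml). After 18 h at 37°C, MIC read as the lowest concentration with no visible growth.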
A general note: In broth dilution the organism is exposed to a series of concentrations in liquid medium.

In data set [5] the test system is Staphylococcus aureus. Nature of the data set: Antimicrobial activity against methicillin-resistant Staphylococcus aureus CCARM 3695 after 18 hrs by broth microdilution assay. The data set is classed as functional. Particulars: CCARM 3695, 18 h. The method in brief:
(§4)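 Broth microdilution (modified CLSI). Overnight stationary-phase Mueller-Hinton broth cultures diluted to 2 x 10^5 CFU/ml final. Peptide serially twofold diluted in 0.01% acetic acid (stock series 640 down to 10 µg/ml); 11 µl added to 100 µl of bacteria. After 18 h at 37°C, MIC taken as the lowest concentration preventing visible turbidity.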

The test system of data set [6] is Listeria monocytogenes. Nature of the data set: Antimicrobial activity against Listeria monocytogenes ATCC 19111 after 18 hrs by broth microdilution assay in presence of 150 mM NaCl. The conditions noted are these: ATCC 19111, 18 h. The data set is classed as functional. The method in brief: as §1
Data set [7] deals with Enterococcus faecium. Nature of the data set: Antimicrobial activity against vancomycin-resistant Enterococcus faecium CCARM 5029 after 18 hrs by broth microdilution assay. The class given is functional. The conditions noted are these: CCARM 5029, 18 h. The gist of the method:
as §4

Data set [8] concerns Staphylococcus aureus. The data set can be described thus: Antimicrobial activity against methicillin-resistant Staphylococcus aureus CCARM 3695 after 18 hrs by broth microdilution assay in presence of 150 mM NaCl. The class given is functional. Particulars: CCARM 3695, 18 h. The gist of the method: as §3
Data set [9] relates to Listeria monocytogenes. The data set can be described thus: Antibacterial activity against Listeria monocytogenes ATCC 19111 in assay tube containing mixture of erythrocyte/Listeria monocytogenes cells assessed as logarithmic reduction in CFU after 30 mins. The class given is functional. The gist of the method: (§5)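 Washed mid-log L. monocytogenes (final 1 x 10^5 CFU/ml) was mixed with human blood cells (final 5 x 10^8 cells/ml) and peptide (final 40 µg/ml) in PBS at 37°C. A peptide-free control was included. At 10, 20 and 30 min, aliquots were plated on TSA and colonies counted after overnight growth. Blood cells were counted by hemocytometer under light microscopy.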

The nature of data set [10]: Toxicity against human erythrocytes in assay tube containing mixture of erythrocytes/Listeria monocytogenes cells at 40 ug/ml after 30 mins. The class given is cell-based. Particulars: erythrocyte, 0.5 h. The method in brief: as §5
Data set [11] has as its system Staphylococcus aureus. The data set can be described thus: Antimicrobial activity against methicillin-resistant Staphylococcus aureus CCARM 3695 treated with supernatant containing 2 mg drug incubated for 10 mins with PBS centrifuged for 3 hrs by radial diffusion assay. The data set is classed as functional, organism-based. The method in brief: as §2

In brackets after ≈: the same amount, converted by molar mass. Activity calls are given as the source filed them. The rule behind the calls is not given here. Bridge positions count the residues as written; N and C are the ends. Peptide text beside a SMILES is read from it. I, II: the chains in the order shown.

Broadly, the MIC is the least concentration at which growth counts as inhibited. `CC(C)C[C@H](NC(=O)CNC(=O)[C@H](Cc1cnc[nH]1)NC(=O)[C@H](Cc1cnc[nH]1)NC(=O)[C@H](CC(C)C)NC(=O)[C@H](CC(C)C)NC(=O)[C@H](C)NC(=O)[C@H](CC(N)=O)NC(=O)[C@H](CC(C)C)NC(=O)[C@H](Cc1c[nH]c2ccccc12)NC(=O)[C@@H](N)CCCCN)C(=O)N[C@@H](CC(N)=O)C(=O)N[C@@H](CSSC[C@H](NC(=O)[C@H](CC(N)=O)NC(=O)[C@H](CC(C)C)NC(=O)CNC(=O)[C@H](Cc1cnc[nH]1)NC(=O)[C@H](Cc1cnc[nH]1)NC(=O)[C@H](CC(C)C)NC(=O)[C@H](CC(C)C)NC(=O)[C@H](C)NC(=O)[C@H](CC(N)=O)NC(=O)[C@H](CC(C)C)NC(=O)[C@H](Cc1c[nH]c2ccccc12)NC(=O)[C@@H](N)CCCCN)C(=O)N[C@@H](C)C(=O)N[C@@H](CCCCN)C(=O)NCC(=O)N[C@H](C(=O)N[C@@H](CC(C)C)C(=O)N[C@@H](C)C(=O)O)C(C)C)C(=O)N[C@@H](C)C(=O)N[C@@H](CCCCN)C(=O)NCC(=O)N[C@H](C(=O)N[C@@H](CC(C)C)C(=O)N[C@@H](C)C(=O)O)C(C)C` (I: H-KWLNALLHHGLNCAKGVLA-OH / II: H-KWLNALLHHGLNCAKGVLA-OH; disulfide I:13-II:13): the result with Staphylococcus aureus [1] and with Staphylococcus aureus [3] was inactive. In addition, the minimal inhibitory concentration (MIC) against Listeria monocytogenes [2] is 4 µg/mL (≈ 0.972 µM); in the data set on Enterococcus faecium [4] it was 4 µg/mL; against Staphylococcus aureus [5], 4 µg/mL (≈ 0.972 µM); in the data set with Listeria monocytogenes [6], 8 µg/mL; against Enterococcus faecium [7] it was 4 µg/mL (≈ 0.972 µM); in the data set on Staphylococcus aureus [8], 8 µg/mL.
Take H-RRWVRRVRRVWRRVVRVVRRWVRR-OH: the outcome with Listeria monocytogenes [9] was Active. In addition, the Activity entry in data set [10] is recorded as “Toxic”.
For `CC[C@H](C)[C@H](NC(=O)CN)C(=O)NCC(=O)N[C@@H](C)C(=O)N[C@H](C(=O)N[C@@H](CC(C)C)C(=O)N[C@@H](CCCCN)C(=O)N[C@H](C(=O)N[C@@H](CC(C)C)C(=O)N[C@H](C(=O)N[C@H](C(=O)NCC(=O)N[C@@H](CC(C)C)C(=O)N1CCC[C@H]1C(=O)N[C@@H](C)C(=O)N[C@@H](CC(C)C)C(=O)N[C@H](C(=O)N[C@@H](CO)C(=O)N[C@@H](Cc1c[nH]c2ccccc12)C(=O)N[C@H](C(=O)N[C@@H](CCCCN)C(=O)N[C@@H](CCCNC(=N)N)C(=O)N[C@@H](CCCCN)C(=O)N[C@@H](CCCNC(=N)N)C(=O)N[C@@H](CCC(N)=O)C(=O)N[C@@H](CCC(N)=O)C(N)=O)[C@@H](C)CC)[C@@H](C)CC)[C@@H](C)O)[C@@H](C)O)C(C)C)C(C)C` [MELITTIN], in that order: “Active” and “Toxic”.
For `CC(C)C[C@H](NC(=O)CNC(=O)[C@H](Cc1cnc[nH]1)NC(=O)[C@H](Cc1cnc[nH]1)NC(=O)[C@H](CC(C)C)NC(=O)[C@H](CC(C)C)NC(=O)[C@H](C)N)C(=O)N[C@@H](CC(N)=O)C(=O)N[C@@H](CSSC[C@H](NC(=O)[C@H](CC(N)=O)NC(=O)[C@H](CC(C)C)NC(=O)CNC(=O)[C@H](Cc1cnc[nH]1)NC(=O)[C@H](Cc1cnc[nH]1)NC(=O)[C@H](CC(C)C)NC(=O)[C@H](CC(C)C)NC(=O)[C@H](C)NC(=O)[C@H](CC(N)=O)NC(=O)[C@H](CC(C)C)NC(=O)[C@@H](N)Cc1c[nH]c2ccccc12)C(=O)N[C@@H](C)C(=O)N[C@@H](CCCCN)C(=O)NCC(=O)N[C@H](C(=O)N[C@@H](CC(C)C)C(=O)N[C@@H](C)C(=O)O)C(C)C)C(=O)N[C@@H](C)C(=O)N[C@@H](CCCCN)C(=O)NCC(=O)N[C@H](C(=O)N[C@@H](CC(C)C)C(=O)N[C@@H](C)C(=O)O)C(C)C` [HALOCIDIN] (I: H-WLNALLHHGLNCAKGVLA-OH / II: H-ALLHHGLNCAKGVLA-OH; disulfide I:12-II:9), the MIC is 64 µg/mL (≈ 18.6 µM) in the data set with Listeria monocytogenes [2]; > 64 µg/mL in the data set on Enterococcus faecium [4]; 16 µg/mL (≈ 4.64 µM) against Staphylococcus aureus [5]; > 64 µg/mL with Listeria monocytogenes [6]; 64 µg/mL (≈ 18.6 µM) against Enterococcus faecium [7]; 32 µg/mL with Staphylococcus aureus [8]. The result with Staphylococcus aureus [3] and with Staphylococcus aureus [11] was Active.

The values are drawn from ChEMBL document CHEMBL1151419, “Antimicrobial effect of halocidin-derived peptide in a mouse model of Listeria infection” (Antimicrob Agents Chemother, 2007).
